From ChEMBL document CHEMBL1136003, “2-Amino-3-aroyl-4,5-alkylthiophenes: agonist allosteric enhancers at human A(1) adenosine receptors” (J Med Chem, 2002)

Columns and labels:
[1] = target: T1, Adenosine receptor A1 (Homo sapiens) (UniProt P30542); experiment: Inhibition of [3H]CPX binding to membrane of CHO-K cells stably expressing human adenosine A1 receptors.; format: cell membranes; design: concentration or dose not given beside the values; conditions: concentration not given here
T1 sequence (whole entry): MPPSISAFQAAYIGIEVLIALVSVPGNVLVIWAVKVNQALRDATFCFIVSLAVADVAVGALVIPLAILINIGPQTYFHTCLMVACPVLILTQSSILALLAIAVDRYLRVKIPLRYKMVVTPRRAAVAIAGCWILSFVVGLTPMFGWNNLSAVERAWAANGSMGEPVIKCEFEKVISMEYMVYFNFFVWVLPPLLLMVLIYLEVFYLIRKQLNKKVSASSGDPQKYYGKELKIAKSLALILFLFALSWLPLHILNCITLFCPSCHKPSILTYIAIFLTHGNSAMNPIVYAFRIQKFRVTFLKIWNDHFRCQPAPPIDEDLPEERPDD
Summary of the method: (§1)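 Triplicate assays with membranes (15 µg protein) from CHO-K cells expressing human A1AR. Buffer was 10 mM HEPES pH 7.4 with 1 mM EDTA, adenosine deaminase 1 u/mL, [3H]CPX (4 nM in membrane aliquot), and enhancer added as 200 µM in 10% DMSO. Footnote gives enhancer at 100 µM. NECA defined nonspecific binding. Incubated 3 h at room temperature, then filtered and counted.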

[2] = target: T1, Adenosine receptor A1 (Homo sapiens); experiment: Allosteric enhancer activity score measured by its ability to stabilize the agonist-receptor-G protein ternary complex at a concentration of 100 uM; format: functional
Summary of the method: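 Candidate enhancer added (100 µM) for 5 min, then dissociation started with 8-cyclopentyltheophylline plus GTPγS. Residual bound agonist after 10 min counted by filtration. Score = 100 × (B − Bo)/(Beq − Bo).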

[3] = target: T1, Adenosine receptor A1 (Homo sapiens); experiment: Inhibition of [3H]CPX binding to CHO-K cell membrane expressing human Adenosine A1 receptor; format: cell membranes; design: concentration or dose not given beside the values; conditions: concentration not given here; summary of the method: as §1

Row | SMILES | inhibition [1] | AE Score [2] | inhibition [3]
1 | Nc1sc2c(c1C(=O)c1cccc(Br)c1)CCCCC2 | 7% | 78% | –
2 | Nc1sc2c(c1C(=O)c1ccc(C3CCCCC3)cc1)CCCCC2 | – | 77% | –
3 | Cc1sc(N)c(C(=O)c2cccc(Br)c2)c1C | – | 16% | –
4 | CCOC(=O)c1c(N)sc2c1CCCC2 | 53% | 3.5% | –
5 | Nc1sc2c(c1C(=O)c1cccc(Cl)c1)CCC2 | – | 13% | 56%
6 | Nc1sc2c(c1C(=O)c1ccc(Cl)cc1)CCC2 | – | 70% | –
7 | Nc1sc2c(c1C(=O)c1cccc(Br)c1)CCC2 | – | 68% | 36%
8 | Nc1sc2c(c1C(=O)c1ccc(F)cc1)CCCC2 | 56% | 17% | –
9 | Cc1sc(C(=O)O)c(C(=O)c2cccc(C(F)(F)F)c2)c1C | – | 0% | –
10 | Cc1sc(N)c(C(=O)c2ccc(-c3ccccc3)cc2)c1C | – | 12% | –
11 | Cc1sc(C(=O)O)c(C(=O)c2ccc(-c3ccccc3)cc2)c1C | – | 0% | –
12 | Nc1sccc1C(=O)c1ccccc1 | – | 0.2% | 15%
13 | Nc1sc2c(c1C(=O)c1ccc(-c3ccccc3)cc1)CCCC2 | – | 33% | –
14 | Cc1sc(N)c(C(=O)c2cccc(C(F)(F)F)c2)c1C | – | 19% | 42%
15 | Nc1sc2c(c1C(=O)c1ccc(Br)cc1)CCCC2 | 61% | 83% | –
16 | Nc1sc2c(c1C(=O)c1ccc(C3CCCCC3)cc1)CCCC2 | 47% | 99% | –
17 | Nc1sccc1C(=O)c1ccc(Br)cc1 | – | 0.8% | –
18 | Nc1sc2c(c1C(=O)c1ccc3ccccc3c1)CCC2 | 21% | 31% | –
19 | Nc1sc2c(c1C(=O)c1ccccc1)CCCC2 | 42% | 19% | –
20 | Nc1sc2c(c1C(=O)c1cccc(I)c1)CCCCC2 | – | 86% | –

Row | SMILES | inhibition [1] | AE Score [2] | inhibition [3]
21 | CCOC(=O)c1c(N)sc2c1CCC2 | – | 0.4% | 58%
22 | Nc1sc2c(c1C(=O)c1cccc(Cl)c1)CCCC2 | – | 70% | 78%
23 | Nc1sc2c(c1C(=O)c1ccc(Cl)cc1)CCCCC2 | – | 65% | –
24 | Nc1sc2c(c1C(=O)c1cccc(Br)c1)CCCC2 | – | 49% | 49%
25 | Nc1sc2c(c1C(=O)c1ccc(I)cc1)CCCCC2 | 9% | 96% | –
26 | Nc1sc2c(c1C(=O)c1ccc(F)cc1)CCCCC2 | – | 22% | –
27 | Nc1sc2c(c1C(=O)c1ccc(-c3ccccc3)cc1)CCC2 | – | 38% | –
28 | CCOC(=O)c1c(N)sc2c1CCCCC2 | 38% | 0.3% | –
29 | Nc1sccc1C(=O)c1ccc(Cl)c(Cl)c1 | – | 1.7% | –
30 | Nc1sc2c(c1C(=O)c1ccccc1)CCC2 | – | 20% | 56%
31 | Cc1sc(N)c(C(=O)c2cccc(Cl)c2)c1C | – | 14% | –
32 | Cc1sc(N)c(C(=O)c2cccc(F)c2)c1C | – | 0% | –
33 | Cc1ccc(C(=O)c2c(N)sc3c2CCCC3)cc1 | 36% | 19% | –
34 | Nc1sc2c(c1C(=O)c1ccc(I)cc1)CCCC2 | 62% | 86% | –
35 | Cc1sc(C(=O)O)c(C(=O)c2ccccc2)c1C | – | 0% | –
36 | N#Cc1ccc(C(=O)c2c(N)sc3c2CCCC3)cc1 | 21% | 19% | –
37 | Cc1cccc(C(=O)c2c(N)sc(C)c2C)c1 | – | 18% | –
38 | Cc1cc(C)c(C(=O)c2c(N)sc(C)c2C)c(C)c1 | – | 0% | –
39 | Nc1sc2c(c1C(=O)c1ccc(Br)cc1)CCC2 | – | 62% | 20%
40 | Nc1sc2c(c1C(=O)c1ccc3ccccc3c1)CCCCC2 | – | 75% | –

Row | SMILES | inhibition [1] | AE Score [2] | inhibition [3]
41 | COc1cccc(C(=O)c2c(N)sc3c2CCCCC3)c1 | 13% | 99% | –
42 | Nc1sccc1C(=O)c1ccc(Cl)cc1 | – | 0% | –
43 | Nc1sccc1C(=O)c1ccc2ccccc2c1 | – | 3.2% | –
44 | Nc1sc2c(c1C(=O)c1cccc3ccccc13)CCCCC2 | – | 81% | –
45 | Nc1sc2c(c1C(=O)c1ccccc1)CCCCC2 | 68% | 13% | –
46 | Cc1sc(N)c(C(=O)c2ccccc2)c1C | – | 9% | –
47 | Nc1sccc1C(=O)c1cccc(Br)c1 | – | 0.2% | –
48 | Nc1sccc1C(=O)c1cccc(F)c1 | – | 0% | –
49 | Nc1sc2c(c1C(=O)c1ccc3ccccc3c1)CCCC2 | – | 86% | –
50 | Nc1sc2c(c1C(=O)c1ccc(Cl)cc1)CCCC2 | 69% | 68% | –
51 | Nc1sc2c(c1C(=O)c1cccc(F)c1)CCCC2 | – | 22% | 35%
52 | Nc1sccc1C(=O)c1ccc(F)cc1 | – | 0% | –
53 | Nc1sc2c(c1C(=O)c1ccc(-c3ccccc3)cc1)CCCCC2 | – | 88% | –
54 | Nc1sc2c(c1C(=O)c1ccc(F)cc1)CCC2 | – | 22% | 40%
55 | COc1ccc(C(=O)c2c(N)sc3c2CCCCC3)cc1 | – | 85% | –
56 | Nc1sccc1C(=O)c1cccc(Cl)c1 | – | 0% | –
57 | Nc1sc2c(c1C(=O)c1cccc(F)c1)CCC2 | – | 16% | –
58 | Nc1sc2c(c1C(=O)c1cccc(Cl)c1)CCCCC2 | 10% | 65% | –
59 | Nc1sc2c(c1C(=O)c1ccc(Br)cc1)CCCCC2 | 7% | 86% | –
